Laboratory results as given in ChEMBL document CHEMBL4020832, “Development of (6 R)-2-Nitro-6-[4-(trifluoromethoxy)phenoxy]-6,7-dihydro-5 H-imidazo[2,1- b][1,3]oxazine (DNDI-8219): A New Lead for Visceral Leishmaniasis” (J Med Chem, 2018).

Key:
[1] = Metabolic stability in hamster liver microsomes assessed as parent compound remaining at 1 uM after 1 hr; assay type: ADME, microsome; conditions: read-out: Stability
[2] = Volume of distribution at steady state in golden Syrian hamster at 2 mg/kg, iv by LC-MS/MS analysis; assay type: ADME, organism-based, Mesocricetus auratus; conditions: in vivo, read-out: Vdss
Summary of the method: (§1)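 Fasted female golden Syrian hamsters given 2 mg/kg iv as a solution in 20% NMP and 40% PEG-400 in citrate buffer pH 3. Plasma concentrations determined by LC–MS/MS to derive PK parameters.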

[3] = AUClast in golden Syrian hamster at 2 mg/kg, iv after 24 to 48 hrs by LC-MS/MS analysis; assay type: ADME, organism-based, Mesocricetus auratus; conditions: in vivo
Summary of the method: (§2)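 Fasted female golden Syrian hamsters. IV dose was 2 mg/kg as a solution in 20% NMP and 40% PEG-400 in citrate buffer (pH 3). Oral dosing at 40–50 mg/kg used PEG-400 as vehicle. Plasma was quantified by LC–MS/MS. AUClast was taken to the last time point (24 or 48 h).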

[4] = Tmax in golden Syrian hamster at 40 mg/kg, po by LC-MS/MS analysis; assay type: ADME, organism-based, Mesocricetus auratus; conditions: in vivo
[5] = Half life in golden Syrian hamster at 40 mg/kg, po by LC-MS/MS analysis; assay type: ADME, organism-based, Mesocricetus auratus; conditions: in vivo
Liver [6] = assay: Metabolic stability in CD-1 mouse liver microsomes assessed as parent compound remaining at 1 uM after 1 hr; assay type: ADME, microsome
[7] = AUClast in golden Syrian hamster at 40 mg/kg, po after 24 to 48 hrs by LC-MS/MS analysis; assay type: ADME, organism-based, Mesocricetus auratus; conditions: in vivo; summary of the method: as §2
[8] = Half life in golden Syrian hamster at 2 mg/kg, iv by LC-MS/MS analysis; assay type: ADME, organism-based, Mesocricetus auratus; conditions: in vivo; summary of the method: as §2
[9] = Clearance in golden Syrian hamster at 2 mg/kg, iv by LC-MS/MS analysis; assay type: ADME, organism-based, Mesocricetus auratus; conditions: in vivo
Liver [10] = assay: Metabolic stability in human liver microsomes assessed as parent compound remaining at 1 uM after 1 hr; assay type: ADME, microsome
[11] = Cmax in golden Syrian hamster at 40 mg/kg, po by LC-MS/MS analysis; assay type: ADME, organism-based, Mesocricetus auratus; set-up: dose 40 mg/kg, route oral; conditions: in vivo; summary of the method: as §2
Mus musculus [12] = assay: (§3) Cmax in Swiss albino mouse at 40 mg/kg, po by LC-MS/MS analysis; assay type: ADME, organism-based; set-up: dose 40 mg/kg, route oral; conditions: in vivo
[13] = Half life in Sprague-Dawley rat at 1 mg/kg, iv by LC-MS/MS analysis; assay type: ADME, organism-based; conditions: in vivo
Summary of the method: (§4)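 Fasted male Sprague-Dawley rats. IV dose was 1 mg/kg as a solution in 20% NMP and 40% PEG-400 in citrate buffer (pH 3). Oral dose was 40–50 mg/kg as a suspension in 0.08% Tween 80 and 0.5% CMC in water. Plasma was analysed by LC–MS/MS. AUClast was taken to the last time point (24 or 48 h).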

[14] = Octanol/phosphate buffer solution distribution coefficient, log D of the compound at pH 7.4 by LC-MS/MS method; assay type: physicochemical; conditions: octanol/water
Summary of the method: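 Shake-flask partition between octanol and 100 mM phosphate buffer pH 7.4 at room temperature, final matrix 1% DMSO. Phases quantified by LC–MS/MS.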

Mus musculus [15] = assay: (§5) AUClast in Swiss albino mouse at 40 mg/kg, po after 24 to 48 hrs by LC-MS/MS analysis; assay type: ADME, organism-based; conditions: in vivo
Rattus norvegicus [16] = assay: (§6) Tmax in Sprague-Dawley rat at 40 mg/kg, po by LC-MS/MS analysis; assay type: ADME, organism-based; conditions: in vivo
Summary of the method: (§7)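 Fasted male Sprague-Dawley rats dosed orally at 40–50 mg/kg as a suspension in 0.08% Tween 80/0.5% CMC in water. iv reference was 1 mg/kg in 20% NMP/40% PEG-400 in citrate buffer pH 3. Plasma analysed by LC–MS/MS. F from dose-normalized AUClast.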

[17] = Volume of distribution at steady state in Sprague-Dawley rat at 1 mg/kg, iv by LC-MS/MS analysis; assay type: ADME, organism-based; conditions: in vivo, read-out: Vdss
Summary of the method: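 Fasted male Sprague-Dawley rats received 1 mg/kg iv as a solution in 20% NMP/40% PEG-400 in citrate buffer pH 3. Plasma concentrations by LC–MS/MS used for PK parameter estimation.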

Rattus norvegicus [18] = assay: (§8) Cmax in Sprague-Dawley rat at 40 mg/kg, po by LC-MS/MS analysis; assay type: ADME, organism-based; set-up: dose 40 mg/kg, route oral; conditions: in vivo; summary of the method: as §4
[19] = Half life in Swiss albino mouse at 40 mg/kg, po by LC-MS/MS analysis; assay type: ADME, organism-based; conditions: in vivo
[20] = Initial concentration in golden Syrian hamster at 2 mg/kg, iv by LC-MS/MS analysis; assay type: ADME, organism-based, Mesocricetus auratus; conditions: in vivo; summary of the method: as §1
Rattus norvegicus [21] = assay: (§9) Oral bioavailability in Sprague-Dawley rat at 40 mg/kg by LC-MS/MS analysis; assay type: ADME, organism-based; conditions: in vivo; summary of the method: as §7
Mus musculus [22] = assay: (§10) Tmax in Swiss albino mouse at 40 mg/kg, po by LC-MS/MS analysis; assay type: ADME, organism-based; conditions: in vivo
[23] = Initial concentration in Sprague-Dawley rat at 1 mg/kg, iv by LC-MS/MS analysis; assay type: ADME, organism-based; conditions: in vivo
Summary of the method: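 Male Sprague-Dawley rats, fasted, dosed iv at 1 mg/kg as a solution in 20% NMP/40% PEG-400 in citrate buffer (pH 3). Plasma was analysed by LC–MS/MS and C0 was derived with WinNonlin-type PK analysis.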

[24] = AUClast in Sprague-Dawley rat at 1 mg/kg, iv after 24 to 48 hrs by LC-MS/MS analysis; assay type: ADME, organism-based; conditions: in vivo; summary of the method: as §4
[25] = Clearance in Sprague-Dawley rat at 1 mg/kg, iv by LC-MS/MS analysis; assay type: ADME, organism-based; conditions: in vivo; summary of the method: as §4
[26] = Apparent permeability from apical to basolateral side in MDCK cells harboring MDR1 at 2 uM after 150 mins by LC-MS/MS analysis; assay type: ADME, cell-based, Canis lupus familiaris; conditions: dog
Summary of the method: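 MDCK-MDR1 monolayers were seeded at 2 × 10^5 cells/cm2 and grown to confluence over 4–7 days. Compound at 2 μM in 0.4% DMSO/HBSS was applied apically or basolaterally. Plates were incubated 150 min at 37 °C, 5% CO2, in triplicate. Quantitation was by LC–MS/MS analyte/internal-standard peak-area ratio.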

Syrian golden hamster = assay: Oral bioavailability in golden Syrian hamster at 40 mg/kg by LC-MS/MS analysis; assay type: ADME, organism-based, Mesocricetus auratus; conditions: in vivo
[27] = as §3; assay type: ADME, organism-based; set-up: dose 40 mg/kg, route oral; conditions: Swiss albino, in vivo
[28] = AUClast in golden Syrian hamster at 50 mg/kg, po after 24 to 48 hrs by LC-MS/MS analysis; assay type: ADME, organism-based, Mesocricetus auratus; conditions: in vivo; summary of the method: as §2
[29] = Tmax in golden Syrian hamster at 50 mg/kg, po by LC-MS/MS analysis; assay type: ADME, organism-based, Mesocricetus auratus; conditions: in vivo
[30] = as §5; assay type: ADME, organism-based; conditions: Swiss albino, in vivo
[31] = as §6; assay type: ADME, organism-based; conditions: Sprague-Dawley, in vivo; summary of the method: as §7
[32] = as §8; assay type: ADME, organism-based; set-up: dose 40 mg/kg, route oral; conditions: Sprague-Dawley, in vivo; summary of the method: as §4
[33] = Half life in golden Syrian hamster at 50 mg/kg, po by LC-MS/MS analysis; assay type: ADME, organism-based, Mesocricetus auratus; conditions: in vivo
[34] = as §9; assay type: ADME, organism-based; conditions: Sprague-Dawley, in vivo; summary of the method: as §7
[35] = Cmax in golden Syrian hamster at 50 mg/kg, po by LC-MS/MS analysis; assay type: ADME, organism-based, Mesocricetus auratus; set-up: dose 50 mg/kg, route oral; conditions: in vivo; summary of the method: as §2
[36] = as §10; assay type: ADME, organism-based; conditions: Swiss albino, in vivo
[37] = Half life in Sprague-Dawley rat at 40 mg/kg, po by LC-MS/MS analysis; assay type: ADME, organism-based; conditions: in vivo; summary of the method: as §4
[38] = AUClast in Sprague-Dawley rat at 40 mg/kg, po after 24 to 48 hrs by LC-MS/MS analysis; assay type: ADME, organism-based; conditions: in vivo
[39] = Metabolic stability in hamster liver microsomes assessed as parent compound remaining at 0.5 uM after 0.5 hr; assay type: ADME, microsome; conditions: read-out: Stability

Structure (SMILES) | remaining at 1 h, 1 µM [1] [%] | Vd [2] [L/kg] | AUC(0-t) [3] [ng·h/mL] | Tmax [4] [h] | half-life [5] [min] | Stability (Liver [6]) [%] | AUC(0-t) [7] [ng·h/mL] | half-life [8] [min] | clearance [9] [mL/min/kg] | Stability (Liver [10]) [%] | Cmax [11] [ng/mL] | Cmax (Mus musculus [12]) [µg/mL] | half-life [13] [min] | AUClast (Mus musculus [15]) [µg·h/mL] | Vd [17] [L/kg] | half-life [19] [min] | C0 [20] [ng/mL] | Tmax (Mus musculus [22]) [h] | C0 [23] [ng/mL] | F (Syrian golden hamster) [%] | further results
O=[N+]([O-])c1cn2c(n1)OC[C@H](OCc1ccc(-c3ccc(OC(F)(F)F)cc3F)nc1)C2 | 9.2 | 3.2 | 3690 | 3.3 | 348 | 41 | 46500 | 318 | 8.8 | 37 | 4700 | – | – | – | – | – | – | – | – | – | –
O=[N+]([O-])c1cn2c(n1)OC[C@H](Oc1ccc(OC(F)(F)F)cc1)C2 | 19 | 6.5 | 420 | 3.3 | 132 | – | 11200 | 84 | – | – | 2100 | 21 | 180 | 272 | 2.7 | 468 | 660 | 5.3 | 540 | 100 | logD [14]: 2.59; Tmax (Rattus norvegicus [16]): 6.7 h; Cmax (Rattus norvegicus [18]): 5.2 µg/mL; F (Rattus norvegicus [21]): 100%; AUC(0-t) [24]: 1510 ng·h/mL; clearance [25]: 11 mL/min/kg; Papp [26]: 32.4 ×10⁻⁶ cm/s
O=[N+]([O-])c1cn2c(n1)OC[C@H](OCc1ccc(-c3ccc(F)cc3F)cn1)C2 | 5.2 | 4 | 480 | 0.75 | 49.8 | 57 | 3950 | 49.8 | 63 | 59 | 1900 | – | – | – | – | – | 930 | – | – | 37 | –
O=[N+]([O-])c1cn2c(n1)OC[C@H](Oc1ccc(C(F)(F)F)cn1)C2 | 48 | – | – | – | – | 92 | – | – | – | 90 | – | – | 162 | – | 1.5 | 1800 | – | – | 840 | – | Cmax [27]: 96 µg/mL; AUC(0-t) [28]: 71000 ng·h/mL; Tmax [29]: 3.3 h; AUC(0-t) [30]: 1780 µg·h/mL; Tmax [31]: 2.7 h; Cmax [32]: 18000 ng/mL; half-life [33]: 186 min; bioavailability [34]: 100%; Cmax [35]: 12000 ng/mL; Tmax [36]: 3.1 h; AUC(0-t) [24]: 2470 ng·h/mL; clearance [25]: 6.1 mL/min/kg; half-life [37]: 210 min; AUC(0-t) [38]: 164 µg·h/mL
O=[N+]([O-])c1cn2c(n1)OC[C@H](OCc1ccc(-c3ccc(OC(F)(F)F)cc3)cn1)C2 | 10 | 8.2 | 1300 | – | 348 | – | 62700 | 378 | 23 | 27 | 5700 | 16 | – | 211 | – | 564 | 650 | 4.7 | – | 100 | remaining at 0.5 h, 0.5 µM [39]: 61%
